According to ChEMBL document CHEMBL1152436, “Synthesis, biological evaluation, and three-dimensional in silico pharmacophore model for sigma(1) receptor ligands based on a series of substituted benzo[d]oxazol-2(3H)-one derivatives” (J Med Chem, 2009):

How the values were obtained:
[1] = target: Sigma non-opioid intracellular receptor 1 (Rattus norvegicus, UniProt Q9R0C9); assay: Displacement of [3H](+)-pentazocine from sigma1 receptor in rat liver membrane by liquid scintillation counting; type: cell membranes
Chain of Sigma non-opioid intracellular receptor 1 (Q9R0C9 whole entry): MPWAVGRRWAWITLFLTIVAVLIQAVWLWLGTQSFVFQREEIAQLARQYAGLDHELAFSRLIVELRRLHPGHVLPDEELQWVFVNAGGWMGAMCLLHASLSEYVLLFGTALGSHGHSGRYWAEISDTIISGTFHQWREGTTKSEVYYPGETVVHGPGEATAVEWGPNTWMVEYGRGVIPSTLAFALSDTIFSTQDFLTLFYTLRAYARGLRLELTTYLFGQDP

[2] = Displacement of [3H]DTG from sigma2 receptor in rat liver membrane by liquid scintillation counting; type: cell membranes
Method in brief: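 Rat liver homogenate (150 μg) incubated 120 min at room temperature with 3 nM [3H]DTG in 50 mM Tris-HCl pH 8.0. σ1 sites masked with 100 nM (+)-pentazocine; nonspecific binding with 10 μM haloperidol. At least 11 ligand concentrations, 0.1% final DMSO. Filtration on PEI-soaked GF/B filters. IC50 and nH from four-parameter fit, 2–4 determinations in duplicate, mean ± SEM.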

| Compound | Ki [1] | Ki [2] |
| --- | --- | --- |
| Cc1ccccc1CN1CCC(Cn2c(=O)oc3ccccc32)CC1 | 29.8 nM | – |
| Cc1ccc(CN2CCC(Cn3c(=O)oc4ccccc43)CC2)cc1 | 3.07 nM | – |
| Cc1ccc(CN(C)CCCn2c(=O)oc3ccccc32)cc1 | 871 nM | 991 nM |
| COc1ccccc1CN(C)CCCn1c(=O)oc2ccccc21 | 1950 nM | 192 nM |
| COc1ccc(CN(C)CCCn2c(=O)oc3ccccc32)cc1 | 83 nM | 2600 nM |
| Cc1ccc(CN(C)CCCCn2c(=O)oc3ccccc32)cc1 | 97 nM | 22.9 nM |
| CN(CCCn1c(=O)oc2ccccc21)Cc1ccccc1Cl | 2490 nM | 456 nM |
| Cc1ccc(CN2CCC(C(=O)Nc3ccccc3)CC2)cc1 | 105 nM | – |
| CN(CCCCn1c(=O)oc2ccccc21)Cc1ccccc1Cl | 843 nM | 37.4 nM |
| CN(CCCCn1c(=O)oc2ccccc21)Cc1ccc(Cl)cc1 | – | 36.2 nM |
| CN(CCCCn1c(=O)oc2ccccc21)Cc1cccc(Cl)c1 | 302 nM | – |
| O=C(Nc1ccccc1)C1CCN(Cc2ccccc2)CC1 | 48.1 nM | – |
| CN(CCCn1c(=O)oc2ccccc21)Cc1cccc(Cl)c1 | 3230 nM | 1120 nM |
| CN(CCCCn1c(=O)oc2ccccc21)Cc1ccccc1 | – | 120 nM |
| COc1ccc(CN(C)CCCCn2c(=O)oc3ccccc32)cc1 | 21 nM | 20.8 nM |
| O=C(Nc1ccccc1)C1CCN(Cc2ccc(Cl)cc2)CC1 | 45 nM | – |
| COc1ccccc1CN(C)CCCCn1c(=O)oc2ccccc21 | 594 nM | – |
| CN(CCCn1c(=O)oc2ccccc21)Cc1ccc(Cl)cc1 | – | 456 nM |
| Cc1ccc(CN2CCC(C(=O)NCc3ccccc3)CC2)cc1 | 69.4 nM | – |
| Cc1ccc(CN(C)CCCCn2c(=O)oc3ccccc32)c(C)c1 | 239 nM | 6.94 nM |
| Cc1cccc(CN(C)CCCCn2c(=O)oc3ccccc32)c1 | 102 nM | 31.8 nM |
| Cc1cccc(CN(C)CCCn2c(=O)oc3ccccc32)c1 | 1830 nM | 2720 nM |
| CN(CCCn1c(=O)oc2ccccc21)Cc1ccccc1 | – | 1120 nM |
| Cc1ccccc1CN(C)CCCn1c(=O)oc2ccccc21 | 901 nM | 1350 nM |
| COc1cccc(CN(C)CCCn2c(=O)oc3ccccc32)c1 | 8550 nM | 2130 nM |
| Cc1ccc(CN(C)CCCn2c(=O)oc3ccccc32)c(C)c1 | 1830 nM | 2060 nM |
| COc1cccc(CN(C)CCCCn2c(=O)oc3ccccc32)c1 | 297 nM | 187 nM |
| CC(C)=CCN1CC[C@]2(C)c3cc(O)ccc3C[C@H]1[C@H]2C [(+)-PENTAZOCINE] | – | 327 nM |
| Cc1ccccc1NC(=N)Nc1ccccc1C [DITOLYLGUANIDINE] | – | 130 nM |
| O=C(CCCN1CCC(O)(c2ccc(Cl)cc2)CC1)c1ccc(F)cc1 [HALOPERIDOL] | – | 235 nM |
